Residue numbers refer to the chain shown, from its start. In names and notes the source's numbering stands. Several values for one entry are separate records, joined by “and”; a condition that tells them apart may be missing. Equal entries are not always repeated. Entries after “also recorded” stand apart in the source; their conditions may differ.
Columns and labels:
[1] = system: RAW macrophages; assay: Cytotoxicity of MAPK inhibitors; assay type: cell-based, mouse; settings: unpublished data
[2] = system: p300 HAT domain; assay: In vitro acetylation of MKP-1 docking domain peptides by p300; assay type: biochemical; settings: recombinant p300 HAT domain, labelled acetyl-CoA, 30°C 10 min, autoradiography
[3] = system: NOS2; assay: NOS2 protein levels by immunoblot in RAW cells; assay type: cell-based, mouse; settings: macrophages, TLR agonist 16 h
Outline: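 RAW 264.7 cells were handled in two ways. For agonist response, cells were exposed to the TLR agonists PGN, poly(I:C), LPS or E. coli for 16 h, with or without TSA. For TSA dose-response, cells were pretreated with increasing TSA for 1 h, then given LPS 100 ng/ml for 6 h, with ERα as the blot control. In both, lysates were immunoblotted for NOS2.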

[4] = system: HEK293 cells; assay: Acetylation of HA-MKP-1 in HEK293 cells; assay type: cell-based; settings: IP acetyl-lysine, blot HA
[5] = MKP-1 catalytic; assay type: biochemical; settings: OMFP, A 477 nm, 30°C, 0–40 min, n = 2 ± SD
Outline: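 Recombinant MKP-1 (0.66 μg) was acetylated or not with recombinant p300 HAT (2.5 μg) and 5 μl of 1 mM acetyl-CoA stock for 30 min at 30°C. Recombinant p38 (2 μg) or control was added for 1 h at 30°C. The substrate 3-O-methylfluorescein phosphate was then added and A477 nm monitored at 30°C. n = 2, ± SD.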

[6] = system: TNF-α; assay: LPS-induced TNF-α RNA in MKP-1 KO MEFs rescued with MKP-1; assay type: cell-based, mouse; settings: 4-HT, then LPS and TSA 1 h; RT-PCR
[7] = system: phospho-p38; assay: Dephosphorylation of recombinant phospho-p38 by recombinant MKP-1; assay type: biochemical; settings: for dephosphorylation of phospho-p38, without p300: recombinant MKP-1, immunoblot; for dephosphorylation of phospho-p38, effect of adding p300: recombinant MKP-1 acetylated with p300, immunoblot
Outline: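 Recombinant His-MKP-1 made from pRSET-His-MKP-1 by in vitro transcription and translation. It was incubated with recombinant p300 and cold acetyl-CoA, or with control. It was then incubated with recombinant phospho-p38, and remaining phospho-p38 was detected by immunoblotting.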

[8] = system: p38; assay: Phospho-p38 in MKP-1 KO MEFs rescued with MKP-1; assay type: cell-based, mouse; settings: 4-HT, then LPS and TSA 1 h
Outline: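 MKP-1−/− fibroblasts were immortalized with SV40 T-antigen and transfected with MKP-1(WT)-ERα or MKP-1(K57R)-ERα. Expression was induced with 200 nM 4-hydroxytamoxifen, then cells were treated with LPS and TSA for 1 h. Lysates were immunoblotted for phospho-p38, total p38 and the ER tag.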

## C[S+]([O-])c1ccc(-c2nc(-c3ccncc3)c(-c3ccc(F)cc3)[nH]2)cc1 (centres unmarked) [SB203580]
[1]
  cytotoxicity: not cytotoxic

## Oc1c2ccccc2c2c3c(cccc13)N=N2 [SP600125]
[1]
  cytotoxicity: not cytotoxic

## N#CC(=C(/N)Sc1ccccc1N)/C(C#N)=C(/N)Sc1ccccc1N [U0126]
[1]
  cytotoxicity: not cytotoxic

## RFSTIVRRRAKGAMGLEHIVPNAELRGRLLA [MKP-1(47–76)(WT)]
[2]
  acetylation of peptide by p300: p300 acetylates MKP-1(47–76)

## RFSTIVRRRARGAMGLEHIVPNAELRGRLLA [MKP-1(47–76)(K57R)]
[2]
  acetylation of peptide by p300: p300 cannot acetylate MKP-1(47–76)(K57R)

## peptidoglycan
[3]
  NOS2 expression, activation by TLR agonist alone: can activate NOS2 expression in macrophages

B1: HA-MKP-1(K57R) (protein, UniProt P28562 1-367, looked up, variant K57R)
Dual specificity protein …: MVMEVGTLDAGGLRALLGERAAQCLLLDCRSFFAFNAGHIAGSVNVRFSTIVRRRARGAMGLEHIVPNAELRGRLLAGAYHAVVLLDERSAALDGAKRDGTLALAAGALCREARAAQVFFLKGGYEAFSASCPELCSKQSTPMGLSLPLSTSVPDSAESGCSSCSTPLYDQGGPVEILPFLYLGSAYHASRKDMLDALGITALINVSANCPNHFEGHYQYKSIPVEDNHKADISSWFNEAIDFIDSIKNAGGRVFVHCQAGISRSATICLAYLMRTNRVKLDEAFEFVKQRRSIISPNFSFMGQLLQFESQVLAPHCSAEAGSPAMAVLDRGTSTTTVFNFPVSIPVHSTNSALSYLQSPITTSPSC
modifications: HA tag
[4]
  acetylation of HA-MKP-1 in cells in response to LPS and TSA: MKP-1(K57R) is not

B2: MKP-1: Recombinant MKP-1, acetylated or not with p300 and acetyl-CoA (protein, UniProt P28562 1-367, looked up)
Dual specificity protein …: B1 Dual specificity protein … with R57K
modifications: optionally acetylated
[5]
  phosphatase activity, effect of recombinant p38: increases the phosphatase activity of MKP-1
[5]; p300 and acetyl-CoA 30 min at 30°C, then p38 1 h at 30°C
  increase of phosphatase activity by acetylation in the presence of p38: ~125% and > 100%
[5]; p300 and acetyl-CoA
  phosphatase activity, effect of acetylation without p38: negligible effect on phosphatase activity; also recorded: does not affect phosphatase activity of the enzyme alone

B3: MKP-1(K57R) (protein, UniProt P28562 1-367, looked up, variant K57R)
Dual specificity protein …: B1 Dual specificity protein …
[6]
  effect of TSA on LPS-induced TNF-α in MKP-1 KO MEFs after ectopic expression: not with MKP-1(K57R)
[7]
  dephosphorylation of phospho-p38, without p300: can decrease the phosphorylation of p38
  dephosphorylation of phospho-p38, effect of adding p300: no further effect on MKP-1 dephosphorylation of p38
[8]
  effect of TSA on phospho-p38 in MKP-1 KO MEFs after ectopic expression: cannot restore the effects of TSA upon phospho-p38

B4: MKP-1(WT): recombinant or ectopically expressed wild-type MKP-1 (protein)
chain: MVMEVGILDAGGLRALLREGAAQCLLLDCRSFFAFNAGHIAGSVNVRFSTIVRRRAKGAMGLEHIVPNAELRGRLLAGAYHAVVLLDERSASLDGAKRDGTLALAAGALCREARSTQVFFLQGGYEAFSASCPELCSKQSTPTGLSLPLSTSVPDSAESGCSSCSTPLYDQGGPVEILSFLYLGSAYHASRKDMLDALGITALINVSANCPNHFEGHYQYKSIPVEDNHKADISSWFNEAIDFIDSIKDAGGRVFVHCQAGISRSATICLAYLMRTNRVKLDEAFEFVKQRRSIISPNFSFMGQLLQFESQVLAPHCSAEAGSPAMAVLDRGTSTTTVFNFPVSIPVHPTNSALNYLKSPITTSPSC
modifications: left off: ERα ligand-binding domain, end not stated, kept
[7]
  dephosphorylation of phospho-p38, without p300: reduces phosphorylation of p38
  dephosphorylation of phospho-p38, effect of adding p300: further decrease in phosphorylation of p38
[8]
  effect of TSA on phospho-p38 in MKP-1 KO MEFs after ectopic expression: restores the ability of TSA to decrease phospho-p38 levels
